Measured values taken from the M2OR odorant receptor database.

Molecular target: T1, UniProt E1BM68
T1 sequence (whole entry): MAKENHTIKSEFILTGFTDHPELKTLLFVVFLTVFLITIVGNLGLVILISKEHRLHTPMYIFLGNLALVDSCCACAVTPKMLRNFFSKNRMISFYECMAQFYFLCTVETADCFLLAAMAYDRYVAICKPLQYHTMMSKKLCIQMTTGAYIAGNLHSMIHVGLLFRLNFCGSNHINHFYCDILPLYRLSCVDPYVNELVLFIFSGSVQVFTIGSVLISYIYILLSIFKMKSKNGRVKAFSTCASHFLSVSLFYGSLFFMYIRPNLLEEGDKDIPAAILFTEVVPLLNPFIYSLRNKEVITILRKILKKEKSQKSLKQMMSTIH
Conditions: stereoisomer not certain
How it was run: (§1)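 Each entry records the cell line, G-protein, co-transfected protein and tags used. Methods varied with the source, often transient luciferase assays in mammalian cell lines. A receptor–molecule pair is called responsive (active) if the original authors judged its signal statistically different from baseline and non-responsive (inactive) otherwise.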

Odorant receptor agonist call, inactive:
COC1=C(C)OC(C)C1=O (stereo not given)
CCc1cnc(C)c(C)n1

Odorant receptor agonist call, active:
CC1CCc2nccnc21 (stereo not given)
Cc1cncc(C)n1
CC1=NC(C)C(C)S1 (stereo not given)
Cc1cnc(C)cn1
Cc1cnc(C)c(C)n1
CCc1nccnc1OC
COc1nccnc1CC(C)C
CC(=O)c1cnccn1
CCc1nccnc1C
Cc1nccnc1C
C=Cc1cnccn1
Cc1cnccn1

Molecular target: T2, UniProt E9Q9Z6
T2 sequence (whole entry): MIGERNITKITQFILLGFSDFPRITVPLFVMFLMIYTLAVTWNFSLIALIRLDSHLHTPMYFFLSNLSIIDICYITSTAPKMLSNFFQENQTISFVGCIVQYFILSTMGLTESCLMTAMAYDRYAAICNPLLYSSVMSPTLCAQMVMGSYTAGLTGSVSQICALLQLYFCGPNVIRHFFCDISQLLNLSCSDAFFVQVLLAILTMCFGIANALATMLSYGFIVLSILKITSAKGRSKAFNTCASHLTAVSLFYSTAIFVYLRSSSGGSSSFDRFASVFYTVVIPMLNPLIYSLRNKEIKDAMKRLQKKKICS
Conditions: stereoisomer not certain
How it was run: as §1

Odorant receptor agonist call, active:
CC(=O)c1c(C)c([N+](=O)[O-])c(C(C)(C)C)c([N+](=O)[O-])c1C
CC1CCCCCCCCCCCCC(=O)C1 (stereo not given)
OC1CCCCCCCCCCCCCC1
CC1CC=CCCCCCCCCC(=O)C1 (stereo not given)
O=C1CCCCCCC=CCCCCCCC1
O=C1CCCCCCCCCCCCCC1
CCCCCCCCCCCCCC(C)=O
O=C1C=CCCCCCCCCCCCCO1
CC1CCCCCCCCCCCC(=O)C1 (stereo not given)
O=C1CCCC=CCCCCCCCCCC1

Odorant receptor agonist call, inactive:
O=C1CCCCCCCCC1
C1CCCCCCCCCCCCCC1
CCC(=O)OCC(C)(C)OC(C)C1CCCC(C)(C)C1 (stereo not given)
CCCCCCCC(=O)CCCCCCC
O=C1CCCCCCCCCC1
CC1C(C)(C)C2=C(C(=O)CCC2)C1(C)C (stereo not given)
O=C1CCCCCC=CCCCCCCCCO1

Molecular target: T3, UniProt E9QAT7
T3 sequence (whole entry): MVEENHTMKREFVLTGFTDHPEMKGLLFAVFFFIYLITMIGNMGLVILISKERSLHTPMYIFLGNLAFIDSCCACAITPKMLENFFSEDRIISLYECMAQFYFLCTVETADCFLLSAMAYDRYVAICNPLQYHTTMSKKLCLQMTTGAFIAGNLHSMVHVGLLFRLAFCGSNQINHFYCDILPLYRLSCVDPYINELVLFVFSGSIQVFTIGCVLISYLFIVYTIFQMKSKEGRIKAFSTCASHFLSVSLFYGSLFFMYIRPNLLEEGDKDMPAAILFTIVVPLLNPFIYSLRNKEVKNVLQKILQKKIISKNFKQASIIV
Conditions: stereoisomer not certain
How it was run: as §1

Odorant receptor agonist call, active:
Cc1cncc(C)n1
CC1=NC(C)C(C)S1 (stereo not given)
Cc1cnc(C)c(C)n1
CCc1nccnc1OC
CCc1cnc(C)c(C)n1

Odorant receptor agonist call, inactive:
CC1CCc2nccnc21 (stereo not given)
Cc1cnc(C)cn1
COC1=C(C)OC(C)C1=O (stereo not given)
COc1nccnc1CC(C)C
CC(=O)c1cnccn1
CCc1nccnc1C
Cc1nccnc1C
C=Cc1cnccn1
Cc1cnccn1
